In ChEMBL document CHEMBL5653631, “A Potent and Selective ULK1 Inhibitor Suppresses Autophagy and Sensitizes Cancer Cells to Nutrient Stress” (iScience, 2018):
Blank lines part the entries; values can stand above or below the molecule they belong to.

Tests used:
[1] = target: cAMP-dependent protein kinase catalytic subunit alpha (Homo sapiens) (UniProt P17612); experiment: Inhibition of human recombinant PKACalpha at 500 nM in presence of ATP by radiometric assay relative to control
[2] = target: T1, Myotonin-protein kinase (Homo sapiens) (UniProt Q09013); experiment: Inhibition of human recombinant DMPK1 at 500 nM in presence of ATP by radiometric assay relative to control
T1 sequence (whole entry): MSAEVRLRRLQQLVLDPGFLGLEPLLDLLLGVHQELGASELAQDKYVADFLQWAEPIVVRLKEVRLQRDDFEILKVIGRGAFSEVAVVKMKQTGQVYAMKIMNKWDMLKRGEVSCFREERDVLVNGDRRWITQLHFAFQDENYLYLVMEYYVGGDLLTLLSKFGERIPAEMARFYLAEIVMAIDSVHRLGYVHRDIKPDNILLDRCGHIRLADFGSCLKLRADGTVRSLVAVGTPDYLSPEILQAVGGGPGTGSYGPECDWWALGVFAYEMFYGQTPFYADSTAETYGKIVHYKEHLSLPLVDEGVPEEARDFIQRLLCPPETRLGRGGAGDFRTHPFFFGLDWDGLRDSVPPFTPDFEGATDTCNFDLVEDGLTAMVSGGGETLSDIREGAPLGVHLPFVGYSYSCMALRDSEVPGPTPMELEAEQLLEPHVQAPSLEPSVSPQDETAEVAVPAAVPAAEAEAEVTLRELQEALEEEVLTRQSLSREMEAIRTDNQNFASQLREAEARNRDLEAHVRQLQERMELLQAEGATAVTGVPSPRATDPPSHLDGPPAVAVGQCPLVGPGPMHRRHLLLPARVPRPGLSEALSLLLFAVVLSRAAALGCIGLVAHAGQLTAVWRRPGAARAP

[3] = target: Fibroblast growth factor receptor 1 (Homo sapiens) (UniProt P11362); experiment: Inhibition of human recombinant FGFR1 at 500 nM in presence of ATP by radiometric assay relative to control
Chain of Fibroblast growth factor receptor 1 (Homo sapiens) (P11362 22-822 limits assumed): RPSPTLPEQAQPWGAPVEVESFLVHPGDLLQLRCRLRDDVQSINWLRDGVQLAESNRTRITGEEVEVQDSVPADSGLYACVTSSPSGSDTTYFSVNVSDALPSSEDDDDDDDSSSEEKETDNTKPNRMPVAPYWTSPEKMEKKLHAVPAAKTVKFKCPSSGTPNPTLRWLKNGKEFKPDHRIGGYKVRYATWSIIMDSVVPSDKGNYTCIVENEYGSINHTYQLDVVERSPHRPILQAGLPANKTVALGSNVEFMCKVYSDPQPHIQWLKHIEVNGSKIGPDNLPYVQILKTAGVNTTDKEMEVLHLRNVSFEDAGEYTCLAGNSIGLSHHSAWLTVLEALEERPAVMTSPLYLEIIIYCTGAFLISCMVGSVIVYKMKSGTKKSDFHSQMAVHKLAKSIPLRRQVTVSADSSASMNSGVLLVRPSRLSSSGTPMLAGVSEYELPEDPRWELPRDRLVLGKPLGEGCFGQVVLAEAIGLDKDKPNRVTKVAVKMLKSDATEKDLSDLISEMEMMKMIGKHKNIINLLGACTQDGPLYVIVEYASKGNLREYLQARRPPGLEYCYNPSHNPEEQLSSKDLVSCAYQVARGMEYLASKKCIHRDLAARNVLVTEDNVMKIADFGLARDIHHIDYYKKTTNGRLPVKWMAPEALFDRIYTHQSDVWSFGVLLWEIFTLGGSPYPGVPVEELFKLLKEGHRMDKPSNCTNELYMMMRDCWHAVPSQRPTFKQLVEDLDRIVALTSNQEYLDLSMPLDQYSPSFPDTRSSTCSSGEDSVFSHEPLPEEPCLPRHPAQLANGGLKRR

[4] = target: Cyclin-dependent kinase 9 (Homo sapiens) (UniProt P50750); experiment: Inhibition of human recombinant CDK9 at 15 nM in presence of ATP by radiometric assay relative to control
Chain of Cyclin-dependent kinase 9 (Homo sapiens) (P50750 whole entry): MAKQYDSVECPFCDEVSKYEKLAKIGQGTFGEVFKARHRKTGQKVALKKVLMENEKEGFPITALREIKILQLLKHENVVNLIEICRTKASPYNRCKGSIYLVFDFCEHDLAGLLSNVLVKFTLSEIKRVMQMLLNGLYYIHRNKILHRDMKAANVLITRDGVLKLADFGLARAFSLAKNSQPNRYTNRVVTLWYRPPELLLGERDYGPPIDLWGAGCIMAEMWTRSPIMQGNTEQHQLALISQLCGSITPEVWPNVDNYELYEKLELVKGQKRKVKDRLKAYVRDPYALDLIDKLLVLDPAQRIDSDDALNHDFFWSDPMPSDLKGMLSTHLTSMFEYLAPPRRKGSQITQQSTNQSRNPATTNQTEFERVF

[5] = target: Protein-tyrosine kinase 2-beta (Homo sapiens) (UniProt Q14289); experiment: Inhibition of human recombinant PYK2 at 15 nM related to control ULK1
[6] = target: Serine/threonine-protein kinase Nek7 (Homo sapiens) (UniProt Q8TDX7); experiment: Inhibition of human recombinant NEK7 at 15 nM in presence of ATP by radiometric assay relative to control
Chain of Serine/threonine-protein kinase Nek7 (Homo sapiens) (Q8TDX7 whole entry, looked up): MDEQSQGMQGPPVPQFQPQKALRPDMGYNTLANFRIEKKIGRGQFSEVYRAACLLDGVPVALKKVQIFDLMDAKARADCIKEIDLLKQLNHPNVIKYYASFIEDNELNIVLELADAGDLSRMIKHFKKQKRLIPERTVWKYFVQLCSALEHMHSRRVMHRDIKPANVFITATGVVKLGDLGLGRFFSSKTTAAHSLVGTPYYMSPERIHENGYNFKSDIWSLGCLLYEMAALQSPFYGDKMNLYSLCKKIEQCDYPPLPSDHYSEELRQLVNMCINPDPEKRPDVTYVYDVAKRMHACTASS

[7] = target: Tyrosine-protein kinase receptor UFO (Homo sapiens) (UniProt P30530); experiment: Inhibition of human recombinant AXL at 15 nM in presence of ATP by radiometric assay relative to control
Chain of Tyrosine-protein kinase receptor UFO (Homo sapiens) (P30530 whole entry): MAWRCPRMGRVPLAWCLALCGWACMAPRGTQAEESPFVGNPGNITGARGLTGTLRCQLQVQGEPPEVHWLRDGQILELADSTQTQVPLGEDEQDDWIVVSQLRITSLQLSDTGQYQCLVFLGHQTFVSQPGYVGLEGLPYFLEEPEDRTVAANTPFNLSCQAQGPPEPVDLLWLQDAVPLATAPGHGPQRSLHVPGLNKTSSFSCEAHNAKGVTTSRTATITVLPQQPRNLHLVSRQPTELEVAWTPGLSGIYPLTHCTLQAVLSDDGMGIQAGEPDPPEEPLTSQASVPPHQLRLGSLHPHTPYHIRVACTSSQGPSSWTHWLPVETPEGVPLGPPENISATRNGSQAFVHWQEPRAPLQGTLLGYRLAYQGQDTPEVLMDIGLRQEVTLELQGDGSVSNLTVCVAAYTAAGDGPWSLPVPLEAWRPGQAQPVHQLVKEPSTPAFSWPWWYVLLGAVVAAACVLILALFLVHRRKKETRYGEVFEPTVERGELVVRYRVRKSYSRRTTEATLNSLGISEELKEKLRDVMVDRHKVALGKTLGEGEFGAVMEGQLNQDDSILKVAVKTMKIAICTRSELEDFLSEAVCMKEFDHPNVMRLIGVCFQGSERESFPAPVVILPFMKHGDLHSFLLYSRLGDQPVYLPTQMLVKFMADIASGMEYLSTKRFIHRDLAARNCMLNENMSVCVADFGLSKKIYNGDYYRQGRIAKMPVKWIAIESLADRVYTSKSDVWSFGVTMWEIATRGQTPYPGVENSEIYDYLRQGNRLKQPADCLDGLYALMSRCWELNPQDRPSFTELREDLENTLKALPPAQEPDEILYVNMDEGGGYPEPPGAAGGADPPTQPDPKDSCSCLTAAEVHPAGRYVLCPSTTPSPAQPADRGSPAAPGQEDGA
Outline: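 Panel of 327 recombinant human kinases, each assayed in vitro by radiometric activity assay in duplicate at a single inhibitor concentration per compound, chosen with reference to its ULK1 inhibition. Activity remaining was expressed as percent of vehicle control, and percent inhibition was calculated as 100 minus percent activity remaining.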

[8] = target: T2, Serine/threonine-protein kinase TBK1 (Homo sapiens) (UniProt Q9UHD2); experiment: Inhibition of human recombinant TBK1 at 15 nM in presence of ATP by radiometric assay relative to control
T2 sequence (whole entry): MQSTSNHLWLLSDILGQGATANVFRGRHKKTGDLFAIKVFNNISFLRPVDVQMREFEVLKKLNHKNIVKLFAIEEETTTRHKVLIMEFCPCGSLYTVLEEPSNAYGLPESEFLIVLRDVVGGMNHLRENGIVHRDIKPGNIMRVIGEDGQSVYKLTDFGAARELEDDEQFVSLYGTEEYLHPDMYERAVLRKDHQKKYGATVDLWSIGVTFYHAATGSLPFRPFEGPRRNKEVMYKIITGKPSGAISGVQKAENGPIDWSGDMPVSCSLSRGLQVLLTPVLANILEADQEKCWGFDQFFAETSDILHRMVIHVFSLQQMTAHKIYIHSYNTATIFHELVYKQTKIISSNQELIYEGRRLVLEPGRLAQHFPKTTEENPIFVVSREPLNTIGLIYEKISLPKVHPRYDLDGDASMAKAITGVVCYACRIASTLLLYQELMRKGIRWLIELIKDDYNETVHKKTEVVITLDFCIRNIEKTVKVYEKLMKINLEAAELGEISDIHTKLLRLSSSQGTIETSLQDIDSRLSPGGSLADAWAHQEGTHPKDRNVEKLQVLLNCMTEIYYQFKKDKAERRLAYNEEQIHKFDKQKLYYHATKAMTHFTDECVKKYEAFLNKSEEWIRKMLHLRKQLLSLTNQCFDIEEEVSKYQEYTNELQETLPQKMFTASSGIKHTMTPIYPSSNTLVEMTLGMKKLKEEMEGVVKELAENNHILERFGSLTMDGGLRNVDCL

[9] = target: T3, Serine/threonine-protein kinase BRSK2 (Homo sapiens) (UniProt Q8IWQ3); experiment: Inhibition of human recombinant BRSK2 at 40 nM related to control ULK1
T3 sequence (whole entry): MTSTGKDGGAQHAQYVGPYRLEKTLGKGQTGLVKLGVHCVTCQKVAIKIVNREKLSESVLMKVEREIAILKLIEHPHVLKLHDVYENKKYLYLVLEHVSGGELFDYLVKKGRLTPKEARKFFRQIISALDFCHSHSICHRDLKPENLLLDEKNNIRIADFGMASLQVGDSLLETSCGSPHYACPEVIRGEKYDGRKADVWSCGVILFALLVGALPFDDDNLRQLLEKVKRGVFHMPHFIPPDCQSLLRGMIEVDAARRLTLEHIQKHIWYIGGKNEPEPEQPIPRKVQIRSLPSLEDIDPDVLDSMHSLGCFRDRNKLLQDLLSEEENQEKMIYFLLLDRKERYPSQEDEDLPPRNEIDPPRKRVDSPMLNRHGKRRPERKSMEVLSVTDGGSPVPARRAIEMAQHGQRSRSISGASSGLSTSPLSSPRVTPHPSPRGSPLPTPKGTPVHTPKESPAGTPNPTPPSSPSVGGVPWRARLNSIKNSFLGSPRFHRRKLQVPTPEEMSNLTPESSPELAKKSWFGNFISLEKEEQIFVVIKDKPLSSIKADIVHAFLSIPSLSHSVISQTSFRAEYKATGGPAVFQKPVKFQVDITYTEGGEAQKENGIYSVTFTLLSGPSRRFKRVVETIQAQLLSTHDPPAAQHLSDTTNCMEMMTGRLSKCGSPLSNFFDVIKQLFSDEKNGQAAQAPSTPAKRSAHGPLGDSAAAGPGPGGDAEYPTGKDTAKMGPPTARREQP

[10] = target: Wee1-like protein kinase 2 (Homo sapiens) (UniProt P0C1S8); experiment: Inhibition of human recombinant Wee1B at 40 nM related to control ULK1
Chain of Wee1-like protein kinase 2 (Homo sapiens) (P0C1S8 whole entry, looked up): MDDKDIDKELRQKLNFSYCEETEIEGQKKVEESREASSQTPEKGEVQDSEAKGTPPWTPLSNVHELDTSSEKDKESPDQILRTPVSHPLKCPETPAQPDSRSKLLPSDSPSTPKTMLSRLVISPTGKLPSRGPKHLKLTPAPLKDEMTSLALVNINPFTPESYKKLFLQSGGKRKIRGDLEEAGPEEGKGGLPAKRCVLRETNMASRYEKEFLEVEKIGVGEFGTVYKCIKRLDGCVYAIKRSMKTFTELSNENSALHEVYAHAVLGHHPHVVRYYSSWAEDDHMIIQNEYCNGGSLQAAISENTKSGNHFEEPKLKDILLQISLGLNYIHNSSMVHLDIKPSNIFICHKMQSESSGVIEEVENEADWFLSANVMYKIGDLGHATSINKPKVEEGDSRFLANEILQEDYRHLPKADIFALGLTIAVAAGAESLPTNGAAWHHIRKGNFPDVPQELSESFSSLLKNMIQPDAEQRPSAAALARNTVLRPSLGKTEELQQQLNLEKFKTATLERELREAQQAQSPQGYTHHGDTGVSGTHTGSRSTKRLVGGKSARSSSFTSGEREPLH

[11] = target: Fibroblast growth factor receptor 3 (Homo sapiens) (UniProt P22607); experiment: Inhibition of human recombinant FGFR3 at 40 nM in presence of ATP by radiometric assay relative to control
Chain of Fibroblast growth factor receptor 3 (Homo sapiens) (P22607 23-806 limits assumed): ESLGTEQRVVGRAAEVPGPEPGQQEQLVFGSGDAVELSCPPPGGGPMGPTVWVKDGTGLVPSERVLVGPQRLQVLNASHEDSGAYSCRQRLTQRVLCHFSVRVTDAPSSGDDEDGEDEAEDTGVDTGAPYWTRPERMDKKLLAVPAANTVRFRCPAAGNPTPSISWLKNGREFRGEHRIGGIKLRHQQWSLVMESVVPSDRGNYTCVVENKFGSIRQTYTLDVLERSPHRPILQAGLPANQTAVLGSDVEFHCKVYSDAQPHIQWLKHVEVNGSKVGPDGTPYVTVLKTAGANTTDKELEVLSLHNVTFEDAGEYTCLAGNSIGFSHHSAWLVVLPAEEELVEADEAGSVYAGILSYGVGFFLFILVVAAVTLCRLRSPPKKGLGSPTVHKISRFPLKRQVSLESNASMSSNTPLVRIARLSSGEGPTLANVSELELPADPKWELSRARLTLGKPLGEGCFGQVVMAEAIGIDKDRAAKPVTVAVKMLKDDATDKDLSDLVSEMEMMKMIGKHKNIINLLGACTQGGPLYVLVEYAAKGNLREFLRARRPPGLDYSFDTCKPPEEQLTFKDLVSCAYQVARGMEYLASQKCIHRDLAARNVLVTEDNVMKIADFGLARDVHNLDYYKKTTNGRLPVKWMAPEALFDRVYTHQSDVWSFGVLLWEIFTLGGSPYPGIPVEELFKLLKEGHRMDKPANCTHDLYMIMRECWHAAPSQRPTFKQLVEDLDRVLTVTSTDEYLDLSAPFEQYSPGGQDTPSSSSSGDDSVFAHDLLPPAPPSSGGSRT

[12] = target: Serine/threonine-protein kinase PAK 6 (Homo sapiens) (UniProt Q9NQU5); experiment: Inhibition of human recombinant PAK6 at 40 nM related to control ULK1
Chain of Serine/threonine-protein kinase PAK 6 (Homo sapiens) (Q9NQU5 whole entry, looked up): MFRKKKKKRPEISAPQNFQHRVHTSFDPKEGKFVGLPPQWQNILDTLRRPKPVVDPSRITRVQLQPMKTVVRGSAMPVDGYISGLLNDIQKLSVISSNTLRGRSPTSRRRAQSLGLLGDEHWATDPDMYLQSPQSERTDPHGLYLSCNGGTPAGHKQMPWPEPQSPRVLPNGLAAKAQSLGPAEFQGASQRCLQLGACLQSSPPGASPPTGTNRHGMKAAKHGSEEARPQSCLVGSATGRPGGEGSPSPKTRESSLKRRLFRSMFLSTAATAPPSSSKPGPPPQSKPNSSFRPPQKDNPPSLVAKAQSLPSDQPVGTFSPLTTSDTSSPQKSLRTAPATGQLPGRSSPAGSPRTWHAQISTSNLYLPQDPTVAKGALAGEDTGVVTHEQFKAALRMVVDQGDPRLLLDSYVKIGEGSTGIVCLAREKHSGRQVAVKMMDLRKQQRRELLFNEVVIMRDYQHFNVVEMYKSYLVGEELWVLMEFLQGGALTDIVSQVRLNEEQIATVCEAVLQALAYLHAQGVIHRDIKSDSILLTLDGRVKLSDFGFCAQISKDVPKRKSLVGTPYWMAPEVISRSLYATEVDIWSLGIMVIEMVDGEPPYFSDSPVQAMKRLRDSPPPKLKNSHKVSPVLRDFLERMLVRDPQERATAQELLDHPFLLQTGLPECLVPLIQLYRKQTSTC

inhibition [1]: 0%
inhibition [2]: 0%
inhibition [3]: 35%
Structure (SMILES): CNC(=O)c1ccccc1Oc1nc(Nc2cc(OC)c(OC)c(OC)c2)ncc1Br

inhibition [4]: 0%
fold change (FC) [5]: 0
inhibition [6]: 0%
inhibition [7]: 11%
inhibition [8]: 79%
Structure (SMILES): CC(C)[C@H](NC(=O)c1cc(-c2cnn3cc(-c4ccc(OCCN5CCCCC5)cc4)cnc23)cs1)C(F)(F)F

fold change (FC) [9]: 0
fold change (FC) [10]: 0
inhibition [11]: 0%
fold change (FC) [12]: 0.1
Structure (SMILES): O=C(N[C@@H](C1CC1)C(F)(F)F)c1cc(-c2cnn3cc(-c4ccc(F)cc4)cnc23)cs1
